Experimental data: ChEMBL document CHEMBL4017544 (J Med Chem, 2017)
pIC50: −log10 of the molar value. Active and inactive are the calls of the source. No cut-off for these calls is given here.

Columns and labels:
[1] = biological target: T1, Inhibitor of nuclear factor kappa-B kinase subunit beta (Homo sapiens) (UniProt O14920); test: Inhibition of IKKbeta (unknown origin) transfected in HEK293 cells assessed as mitigation of TNFalpha-induced increase in ratio of nuclear to cytosolic p65 at 200 to 1000 nM administered 6 hrs after TNFalpha stimulation measured for 24 hrs by Western blot method; format: cell-based
T1 sequence (whole entry): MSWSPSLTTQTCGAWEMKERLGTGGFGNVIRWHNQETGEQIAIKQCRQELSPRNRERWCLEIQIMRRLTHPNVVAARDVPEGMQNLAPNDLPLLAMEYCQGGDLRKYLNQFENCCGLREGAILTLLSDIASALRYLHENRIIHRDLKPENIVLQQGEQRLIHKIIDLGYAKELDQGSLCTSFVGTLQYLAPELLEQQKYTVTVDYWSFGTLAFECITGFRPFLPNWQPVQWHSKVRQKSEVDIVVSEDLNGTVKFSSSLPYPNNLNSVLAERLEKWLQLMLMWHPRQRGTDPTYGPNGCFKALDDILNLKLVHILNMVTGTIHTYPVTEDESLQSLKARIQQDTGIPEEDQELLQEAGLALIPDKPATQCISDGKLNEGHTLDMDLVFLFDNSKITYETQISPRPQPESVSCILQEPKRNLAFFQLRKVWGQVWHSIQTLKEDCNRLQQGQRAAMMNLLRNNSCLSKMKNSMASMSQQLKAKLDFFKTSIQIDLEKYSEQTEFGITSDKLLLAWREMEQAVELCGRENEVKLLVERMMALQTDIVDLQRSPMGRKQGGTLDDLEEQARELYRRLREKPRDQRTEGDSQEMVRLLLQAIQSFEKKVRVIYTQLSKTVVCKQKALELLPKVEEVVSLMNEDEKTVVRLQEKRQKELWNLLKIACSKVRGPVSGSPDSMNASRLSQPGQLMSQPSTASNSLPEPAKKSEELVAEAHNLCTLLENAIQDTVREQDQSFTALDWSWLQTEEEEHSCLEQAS
Method in brief: (§1)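 HEK293 cells pretreated with TNF-α (10 ng/mL) for 6 h, then given compound at 200 or 1000 nM for 24 h, in triplicate; nuclear and cytosolic p65, iNOS and COX2 protein by western blot; mean ± SD from three experiments.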

[2] = AUC (0 to t) in Sprague-Dawley rat at 10 mg/kg, iv measured up to 24 hrs by LC-MS/MS analysis; format: ADME, organism-based; set-up: dose 10 mg/kg, time < 24 hr, route intravenous; conditions: in vivo
Method in brief: (§2)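 Rats dosed intravenously at 10 mg/kg; blood drawn from suborbital vein at 0, 2, 5, 15, 30, 60 min and 1.5, 2, 4, 6, 8, 12, 24 h; plasma levels by LC-MS/MS; parameters from concentration–time profiles, mean ± SD, n = 3.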

[3] = Clearance in Sprague-Dawley rat at 10 mg/kg, iv measured up to 24 hrs by LC-MS/MS analysis; format: ADME, organism-based; conditions: in vivo; method in brief: as §2
[4] = Volume of distribution at steady state in Sprague-Dawley rat at 10 mg/kg, iv measured up to 24 hrs by LC-MS/MS analysis; format: ADME, organism-based; conditions: in vivo, read-out: Vdss
Method in brief: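 Rats received a single 10 mg/kg i.v. dose. Blood was drawn from the suborbital vein at 0, 2, 5, 15, 30 and 60 min and at 1.5, 2, 4, 6, 8, 12 and 24 h, and plasma was analyzed by LC-MS/MS. n = 3, mean ± SD.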

Mus musculus [5] = test: Antidiabetic nephropathic activity in db/db mouse assessed as reduction in urine albumin to creatinine ratio at 1 to 2 mg/kg, ip administered thrice per week for 12 consecutive weeks measured at 24 hrs post 11 week administration; format: functional, organism-based
Method in brief: (§3)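 Male db/db mice, 8 weeks old, randomized; ip vehicle (5% Tween-80 in 0.9% saline) or drug three times weekly for 12 weeks, n = 6 per group. After 11 weeks, 24 h urine collected for volume, albumin and creatinine, with UACR calculated; blood then sampled for plasma BUN and uric acid. Mean ± SD, one-way ANOVA with Tukey test.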

Mus musculus [6] = test: Antidiabetic nephropathic activity in db/db mouse assessed as reduction in urinary albumin at 1 to 2 mg/kg, ip administered thrice per week for 12 consecutive weeks measured at 24 hrs post 11 week administration; format: functional, organism-based; method in brief: as §3
[7] = AUC (0 to infinity) in Sprague-Dawley rat at 10 mg/kg, iv measured up to 24 hrs by LC-MS/MS analysis; format: ADME, organism-based; set-up: dose 10 mg/kg, route intravenous, time infinity; conditions: in vivo; method in brief: as §2
[8] = biological target: T1, Inhibitor of nuclear factor kappa-B kinase subunit beta (Homo sapiens); test: Inhibition of IKKbeta (unknown origin) transfected in HEK293 cells assessed as reduction in TNFalpha-induced upregulation of iNOS protein expression at 200 to 1000 nM administered 6 hrs after TNFalpha stimulation measured for 24 hrs by Western blot method; format: cell-based; method in brief: as §1
HEK293 = test: Cytotoxicity against HEK293 cells assessed as reduction in cell viability after 24 hrs by MTT assay; format: cell-based; conditions: Homo sapiens, HEK293, 24 h
Method in brief: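 HEK293 or H9C2 cells grown in high-glucose DMEM with 10% FBS, exposed to compound for 24 h; viability by MTT, IC50 calculated.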

[9] = Half life in Sprague-Dawley rat at 10 mg/kg, iv measured up to 24 hrs by LC-MS/MS analysis; format: ADME, organism-based; conditions: in vivo; method in brief: as §2
Mus musculus [10] = test: Anti-diabetic nephropathic activity in db/db mouse assessed as reduction in plasma uric acid levels at 1 to 2 mg/kg, ip administered thrice per week for 12 consecutive weeks measured at 11 weeks post dose; format: functional, organism-based; method in brief: as §3
[11] = biological target: Kelch-like ECH-associated protein 1 (Homo sapiens) (UniProt Q14145); test: Inhibition of Keap1/Nrf2 (unknown origin) interaction transfected in HEK293 cells assessed as upregulation of HO-1 mRNA expression at 200 to 1000 nM after 48 hrs by quantitative RT-PCR analysis; format: cell-based
Sequence of Kelch-like ECH-associated protein 1 (Homo sapiens) (Q14145 whole entry): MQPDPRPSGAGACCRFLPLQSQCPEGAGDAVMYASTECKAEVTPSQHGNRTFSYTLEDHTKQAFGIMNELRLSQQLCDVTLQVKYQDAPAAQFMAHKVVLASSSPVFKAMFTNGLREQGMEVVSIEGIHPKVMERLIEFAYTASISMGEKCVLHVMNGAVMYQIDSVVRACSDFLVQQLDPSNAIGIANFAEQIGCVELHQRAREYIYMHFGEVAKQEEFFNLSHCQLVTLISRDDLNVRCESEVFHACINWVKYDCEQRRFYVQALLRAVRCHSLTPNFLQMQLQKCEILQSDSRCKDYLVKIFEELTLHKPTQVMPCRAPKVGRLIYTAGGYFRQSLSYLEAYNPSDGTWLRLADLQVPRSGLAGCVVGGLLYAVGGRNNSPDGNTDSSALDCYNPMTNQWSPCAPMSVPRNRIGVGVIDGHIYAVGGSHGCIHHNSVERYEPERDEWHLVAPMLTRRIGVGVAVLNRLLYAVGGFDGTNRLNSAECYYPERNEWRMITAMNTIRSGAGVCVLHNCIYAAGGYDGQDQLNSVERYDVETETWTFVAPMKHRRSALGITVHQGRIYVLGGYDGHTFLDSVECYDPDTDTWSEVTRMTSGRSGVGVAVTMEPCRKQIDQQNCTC
Method in brief: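 HEK293 cells (ATCC; high-glucose DMEM, 10% FBS) were treated in triplicate for 48 h. For the reporter read-out, cells were transfected with an ARE-dependent luciferase plasmid and luciferase activity was measured. For mRNA, total RNA was extracted with TRIzol and reverse transcribed, and target transcripts were quantified by qRT-PCR relative to GAPDH using the 2−ΔΔCt method. Three independent experiments, mean ± SD.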

Mus musculus [12] = test: Renoprotective activity in db/db mouse assessed as […] in number of intraglomerular mesangial cells at 1 to 2 mg/kg, ip administered trice per week for 12 consecutive weeks measured at 11 weeks post dose by H/E-staining based microscopic analysis; format: functional, organism-based
Method in brief: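 Male db/db mice, 8 weeks old, were randomized and dosed i.p. three times weekly for 12 weeks (vehicle: 5% Tween-80 in 0.9% saline; n = 6 per group). Kidneys were fixed in 4% PFA and paraffin-embedded. 5 μm sections were stained with HE, PAS or Masson's trichrome and examined at ×400.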

[13] = biological target: Kelch-like ECH-associated protein 1 (Homo sapiens) (UniProt Q14145); test: Inhibition of Keap1/Nrf2 (unknown origin) interaction transfected in HEK293 cells assessed as increase in cytosolic HO-1 levels at 200 to 1000 nM after 48 hrs by Western blot analysis; format: cell-based
Method in brief: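 HEK293 cells grown in high-glucose DMEM with 10% FBS were treated in triplicate at 200 or 1000 nM for 48 h. Nuclear and cytosolic Nrf2, HO-1 and cytoplasmic NQO1 were measured by western blot with specific antibodies, with TBP and β-actin among the probed proteins. The nuclear/cytosolic Nrf2 ratio was derived from these blots. Three independent experiments, mean ± SD.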

| Structure (SMILES) | inhibition [1] | AUC(0-t) at 24 h [2] | clearance [3] | Vd [4] | Activity (Mus musculus [5]) | Activity (Mus musculus [6]) | AUC(0-inf) [7] | inhibition [8] | pIC50 (HEK293) | half-life [9] | Activity (Mus musculus [10]) | inhibition [11] | Activity (Mus musculus [12]) | inhibition [13] |
| --- | --- | --- | --- | --- | --- | --- | --- | --- | --- | --- | --- | --- | --- | --- |
| COC(=O)[C@@H](N)CCC(=O)Nc1ccc(COC2=C(C#N)[C@H](O)[C@]3(C)C4=CC(=O)[C@@H]5[C@@H]6CC(C)(C)CC[C@]6(C(=O)OC)CC[C@@]5(C)[C@]4(C)CC[C@H]3C2(C)C)cc1 | Active | 509 ng·h/mL | 340 mL/min/kg | 35.1 L/kg | Active | Active | 531 ng·h/mL | Active | 4.25 | 1.31 h | Active | Active | Active |  |
| COC(=O)[C@]12CCC(C)(C)C[C@H]1[C@H]1C(=O)C=C3[C@@]4(C)C=C(C#N)C(=O)C(C)(C)[C@@H]4CC[C@@]3(C)[C@]1(C)CC2 [BARDOXOLONE METHYL] | Active | 2060 ng·h/mL | 78 mL/min/kg | 29.1 L/kg |  |  | 2180 ng·h/mL | Active | 5.66 | 4.41 h |  | Active |  | Active |
